# High-throughput results: PubChem, several laboratories
# The list is not random: actives were taken first. Their share in the collection is about 1.3%.
# PKD1 inh: blocks activity of human protein kinase D1; PKD1 kinase fluorescence polarization assay; inhibition, % (concentration not given with the values); 0.056% of 200,000 active; AID 797; in the data active means inhibition above about 50%
# Target sequence (Q15139 whole entry, looked up): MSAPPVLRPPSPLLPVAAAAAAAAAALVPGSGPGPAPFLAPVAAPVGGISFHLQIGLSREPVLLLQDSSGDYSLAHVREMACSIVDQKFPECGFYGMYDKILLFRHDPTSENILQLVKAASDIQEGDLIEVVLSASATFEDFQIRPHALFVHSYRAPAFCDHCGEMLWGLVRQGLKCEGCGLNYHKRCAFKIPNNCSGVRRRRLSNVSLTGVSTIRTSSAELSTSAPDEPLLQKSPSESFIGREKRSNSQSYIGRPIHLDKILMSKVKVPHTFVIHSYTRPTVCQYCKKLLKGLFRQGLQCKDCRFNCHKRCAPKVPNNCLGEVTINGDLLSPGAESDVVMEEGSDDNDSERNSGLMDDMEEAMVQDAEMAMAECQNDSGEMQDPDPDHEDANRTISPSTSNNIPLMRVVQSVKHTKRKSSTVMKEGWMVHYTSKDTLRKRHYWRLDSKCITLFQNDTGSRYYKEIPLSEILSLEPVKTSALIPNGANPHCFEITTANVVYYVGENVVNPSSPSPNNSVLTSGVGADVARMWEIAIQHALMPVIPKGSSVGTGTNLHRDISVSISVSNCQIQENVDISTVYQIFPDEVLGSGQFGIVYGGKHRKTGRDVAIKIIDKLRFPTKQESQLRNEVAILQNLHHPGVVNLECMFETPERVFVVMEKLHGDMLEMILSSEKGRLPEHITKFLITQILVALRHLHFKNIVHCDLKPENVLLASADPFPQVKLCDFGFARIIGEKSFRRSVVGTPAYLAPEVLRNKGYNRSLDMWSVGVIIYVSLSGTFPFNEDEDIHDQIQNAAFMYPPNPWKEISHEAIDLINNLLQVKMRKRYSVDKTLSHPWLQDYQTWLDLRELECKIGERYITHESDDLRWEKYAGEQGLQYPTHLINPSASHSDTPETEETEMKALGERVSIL
# Mdm2 ligase inh: inhibitors of human Mdm2 E3 ubiquitin ligase; Q00987; cell-based MDM2 ubiquitination luciferase reporter, 2 h; 0 = plate control, 100 = twice control, blank-subtracted; signal enhancement, % at 5 µM; 0.11% of 210,000 active; AID 1230;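 active means signal enhancement of 30% or more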;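 further: luminescence tracks abundance of the self-degrading MDM2-luciferase fusion protein; higher signal means inhibition of MDM2 E3 ligase activity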
#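 Material: stable MDM2–luciferase fusion reporter cells / Quantity: 2000 cells/well / Dosing: single 5 µM compound dose, 0.2% final DMSO / Buffer or medium: DMEM / Schedule: 4 h cell settling then 2 h compound exposure, 37 °C / Detection: luminescence with SteadyLite reagent, 15 min at room temperature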
# H9c2 TAG inh: triacylglycerol accumulation inhibition; H9c2 cells, Nile Red lipid (TAG) fluorescence; cells loaded with 200 µM oleic acid; 0.66% of 230,000 active; AID 651582; inhibition, % at 12.5 µM;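 active means pattern-corrected inhibition of lipid staining of at least 50% with the nuclear-stain viability signal not falling by more than 50%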;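 further: 0% = DMSO wells and 100% = triacsin C control wells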
# PERK inh: inhibitors of human PERK kinase; Q9NZJ5; CHO PERK-DD fusion, SEAP luminescence translation reporter; inhibition, % at 5.6 µM; 0.17% of 220,000 active; AID 1416;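 active means inhibition above the mean inhibition of all tested compounds plus 3 SD, set separately per screening campaign, cut at about 2.9% in these data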;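 further: PERK kinase domain activated by AP20187 dimerizer at 100 nM; 0% = DMSO with dimerizer and 100% = rapamycin at 8.4 µM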
# Hck Nef HTS: blocks Nef-activated human Hck kinase. Recombinant Hck-YEEI plus Nef, Z-Lyte FRET kinase assay. inhibition, % at 20 µM. 0.68% of 220,000 active. AID 463187;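 active means Hck-Nef kinase inhibition above about 50%, limit read from the data; inactive means inhibition below that limit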;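 further: 0% = DMSO with Hck plus Nef and 100% = Hck alone without Nef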
# Rad51 HR inh: Rad51 (human) homologous recombination inhibition; Q06609; hRad51 DNA strand exchange, fluorescence dequenching; inhibition, % at 10 µM; 0.085% of 200,000 active;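 active means inhibition above 40% at the single screening dose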;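 further: 0% = DMSO control wells and 100% = blanks with heterologous ssDNA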
#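 material = hRad51 filaments on single-stranded DNA | reagent = Donor/quencher-labelled 47-bp dsDNA substrate | compound = 10 µM final, single point | schedule = strand-exchange reaction 15 min at room temperature | measured by = fluorescein emission 520 nm, excitation 485 nm | read-out basis = % inhibition versus plate control and blank means | benchmarks = plate controls and plate blanks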
# * = called active by the depositor; · = no result given; + = active, no number.
SMILES,PKD1 inh,Mdm2 ligase inh,H9c2 TAG inh,PERK inh,Hck Nef HTS,Rad51 HR inh
O=C(COC(=O)c1ccc(C(F)(F)F)cc1)Nc1cccc(S(=O)(=O)N2CCCCC2)c1,·,·,-4.9,·,·,·
CCCCOc1ccccc1C(=O)NCC(=O)O,-5.6,-5.2,·,0.1,-3.4,3.5
CC1=NN(c2ccc(C)cc2)C(=O)/C1=C\C=C\c1ccccc1,-5.8,51.7*,-17.4,1.1,3.4,7.1
Cc1csc(C(C)N(C)C(=O)c2ccc(OC3CCN(Cc4ccccn4)CC3)cc2)n1 (stereo unspecified),·,·,-9.9,·,·,·
Cc1nnc(-c2ccc(N3CCCCCC3)c([N+](=O)[O-])c2)o1,·,-4.3,1.1,-0.6,16.5,·
CCCCC(Nc1ncnc2ccccc12)C(=O)O (stereo unspecified),-5.2,1.0,·,2.5,3.9,72.9*
CCN=C(NCC)SC1CC(=O)N(c2ccc(F)cc2)C1=O (stereo unspecified),-6.0,-9.2,8.4,-0.5,-29.7,-3.5
CN(C)C(=O)c1cccc(-c2cnc3c(NC=O)cc(-c4cc(F)c(F)c(F)c4)cn23)c1,·,·,23.2,·,·,·
CCCC(=O)NC(c1ccc(C)cc1)c1ccc2cccnc2c1O (stereo unspecified),·,·,60.7*,·,·,·
Fc1cccc(Cl)c1/C=N/n1c(-c2cccnc2)n[nH]c1=S,-5.2,44.6*,-0.5,-0.5,12.9,2.6
Cc1cccc(/C=N/n2c(-c3ccco3)n[nH]c2=S)c1,·,5.1,8.1,3.5*,-45.3,·
Nc1ccc(C(=O)N/N=C\c2cc(N=Nc3cccc4ccccc34)ccc2O)cc1,-8.0,-9.1,56.4*,0.0,3.4,0.0
CC(=O)Nc1sc(N/N=C/c2ccc(N(C)C)cc2)nc1-c1ccc(C)cc1,·,-8.0,3.6,-0.4,40.5,·
COc1ccc2c3c([nH]c2c1)C1CC2C(CC(O)C(OC)C2CO)CN1CC3 (stereo unspecified),·,-10.9,·,4.1*,22.1,-13.1
COc1cc2oc(-c3ccc(O)cc3)cc(=O)c2c(OC)c1O,·,·,·,1.1,7.7,16.0
CNC(=O)COc1ccc(S(=O)(=O)Nc2ccc(OC)cc2)cc1,3.0,0.5,5.2,3.6*,9.7,7.9
O=C1Nc2ccccc2N(O)N1c1cc(-c2cccc(Cl)c2)no1,-4.8,12.2,3.8,0.7,-2.7,3.7
COc1cccc(/C=N/NC(=O)c2cnccn2)c1O,·,-15.5,53.6*,0.1,14.4,8.1
CCCCOc1ccccc1C1C(C(=O)OC)=CN(CC)C=C1C(=O)OC,2.8,5.8,·,-1.3,61.9*,·
Cc1cc(=O)oc2c(CN3CCN(C)CC3)c(O)c(Cl)cc12,0.3,-7.0,·,0.5,105.8*,·
CCCCC(=O)NC(c1ccc(Cl)cc1)c1ccc2cccnc2c1O (stereo unspecified),·,·,52.4*,·,·,·
O=C(COC(=O)c1cc(Cl)ccc1O)Nc1ccc2c(c1)OCCO2,·,·,1.5,·,·,·
CCCc1cc(=O)oc2c(CN(CC)CC)c(O)c(Cl)cc12,·,-7.2,3.9,0.0,+,-4.8
O=C(O)c1ccc(-n2c(=O)c3ccccc3c3ccccc3c2=O)cc1,-4.1,5.4,-1.1,0.9,23.3,0.8
CCCC(C)c1nnc(NC(=O)C(=O)OCC)s1 (stereo unspecified),1.6,-22.3,21.8,3.0*,10.9,-101.4
SMILES,PKD1 inh,Mdm2 ligase inh,H9c2 TAG inh,PERK inh,Hck Nef HTS,Rad51 HR inh
N=c1n(CCCOc2ccccc2Cl)c2ccccc2n1CC(N)=O,·,-14.1,35.4,0.2,12.8,-18.4
CCOc1cc(N2CCOCC2)c(OCC)cc1NC(=O)CN1C(=O)NC(C)(c2ccc(OC)cc2)C1=O (stereo unspecified),·,·,-2.0,·,·,·
CCCCCCOc1ccc(C(=O)O)cc1,·,-0.9,8.7,0.7,16.2,·
COc1ccccc1-c1cc(C(=O)NC2CCN(C)CC2)c2ccc(Cl)c(C)c2n1,·,·,102.6*,·,·,·
COc1ccccc1C=NN1C(=O)CSC1=S,·,·,0.4,·,·,·
O=C1c2ccccc2C(=O)c2c(O)c(O)cc(O)c21,·,·,4.0,·,·,·
CN(CC(=O)Nc1ccccc1Cl)CC(=O)Nc1sc2c(c1C(N)=O)CCC2,·,·,3.7,·,·,·
O=C(O)c1cccc(-n2cccc2/C=C2/NC(=O)N(c3ccc(Cl)cc3)C2=O)c1,-8.2,-4.9,·,0.9,82.4*,5.0
O=c1c2ccccc2sc2ccccc12,·,·,3.0,·,·,·
CC(C)Cn1c(N)c(C(=O)NCC2CCCO2)c2nc3ccccc3nc21 (stereo unspecified),-5.3,-1.1,6.9,-1.1,53.2*,-0.1
Cc1cc(C)n2c(Br)c(CN3CCCC(C)C3)nc2n1 (stereo unspecified),3.3,-9.3,6.7,-0.1,20.7,17.4
CCOC(=O)C/C(C)=N/NC(=O)C1CC1(c1ccccc1)c1ccccc1 (stereo unspecified),-5.7,-11.1,·,-0.3,2.6,9.7
C[C@H](CO)N1C[C@H](C)[C@@H](CN(C)Cc2ccc(Oc3ccccc3)cc2)Oc2c(NS(=O)(=O)c3cn(C)cn3)cccc2C1=O,·,·,5.2,·,·,·
Cc1ccc(C)c(NC(=O)C(Sc2nnc(-c3cccs3)o2)c2ccccc2)c1 (stereo unspecified),1.2,50.1*,·,0.3,-2.1,0.9
Cc1nn(CC(=O)Nc2sc3c(c2C#N)CCC(C(C)(C)C)C3)c(C)c1[N+](=O)[O-] (stereo unspecified),-0.7,-18.0,-12.3,3.0*,-5.0,10.4
Cc1cc(C)c(C(=O)CN2C(=O)NC3(CCCCCC3)C2=O)cc1C,-0.3,-15.0,-10.1,-0.8,19.4,0.8
C/C(CC(=O)Nc1ccc(Cl)cc1Cl)=N\NC(=O)c1ccncc1,·,-17.1,0.5,3.1*,7.2,·
CCOc1ccc(OCc2ccc(C(=O)NN=Cc3ccc[nH]3)cc2)cc1,·,·,60.3*,·,·,·
COc1ccc(-n2cc(CNC3CCN(C)CC3)c(-c3cccc(F)c3)n2)cc1,3.5,-12.7,16.8,1.7,-2.8,·
CCS(=O)(=O)Nc1ccc(-c2nc3cccnc3s2)cc1,-6.7,-56.9,1.8,0.2,+,-2.6
COC(=O)c1cc(=O)n(Cc2ccc3c(c2)OCO3)c(=Nc2ccc(F)c(Cl)c2)s1,-13.8,-16.5,19.9,2.9*,2.5,-1.3
COc1ccc(Oc2nc(-c3ccncc3)nc3ccccc23)cc1,·,-5.8,21.1,0.4,-2.5,6.9
COc1cccc(C(=O)Nc2sc3c(c2C#N)CCN(C(C)=O)C3)c1,-3.2,-86.0,·,-0.3,25.7,-30.7
CCN(C)c1ccc(/C=N\n2nnnc2N)cc1,-7.0,4.1,45.0,1.0,54.2*,0.3
Cc1oc(-c2cc(F)cc(F)c2)nc1CN1CCSCC1,-0.5,-4.1,-12.8,1.5,19.7,-11.1
O=C1c2ccccc2-c2onc3ccc(NCCCn4ccnc4)c1c23,94.4*,-4.0,·,-1.6,34.1,-4.4
COc1ccc(-c2csc(NC(=O)CSc3nc(SC)ns3)n2)cc1,-9.2,-7.8,·,0.6,2.4,·
